# ABCB6 inh MLPCN: human ABCB6 transporter inhibition; Q9NP58; K562-ABCB6 porphyrin accumulation, flow cytometry, 1 h; active compounds read low; fluorescence ratio to DMSO, % at 10 µM; hit rate 0.19% among 360,000;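 active = fluorescence ratio to DMSO below 75%, the collection mean minus 3 SD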;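 also: signal is porphyrin accumulated inside mitochondria; lower ratio means ABCB6 inhibition with less porphyrin fluorescence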
# Target sequence (Q9NP58 whole entry, looked up): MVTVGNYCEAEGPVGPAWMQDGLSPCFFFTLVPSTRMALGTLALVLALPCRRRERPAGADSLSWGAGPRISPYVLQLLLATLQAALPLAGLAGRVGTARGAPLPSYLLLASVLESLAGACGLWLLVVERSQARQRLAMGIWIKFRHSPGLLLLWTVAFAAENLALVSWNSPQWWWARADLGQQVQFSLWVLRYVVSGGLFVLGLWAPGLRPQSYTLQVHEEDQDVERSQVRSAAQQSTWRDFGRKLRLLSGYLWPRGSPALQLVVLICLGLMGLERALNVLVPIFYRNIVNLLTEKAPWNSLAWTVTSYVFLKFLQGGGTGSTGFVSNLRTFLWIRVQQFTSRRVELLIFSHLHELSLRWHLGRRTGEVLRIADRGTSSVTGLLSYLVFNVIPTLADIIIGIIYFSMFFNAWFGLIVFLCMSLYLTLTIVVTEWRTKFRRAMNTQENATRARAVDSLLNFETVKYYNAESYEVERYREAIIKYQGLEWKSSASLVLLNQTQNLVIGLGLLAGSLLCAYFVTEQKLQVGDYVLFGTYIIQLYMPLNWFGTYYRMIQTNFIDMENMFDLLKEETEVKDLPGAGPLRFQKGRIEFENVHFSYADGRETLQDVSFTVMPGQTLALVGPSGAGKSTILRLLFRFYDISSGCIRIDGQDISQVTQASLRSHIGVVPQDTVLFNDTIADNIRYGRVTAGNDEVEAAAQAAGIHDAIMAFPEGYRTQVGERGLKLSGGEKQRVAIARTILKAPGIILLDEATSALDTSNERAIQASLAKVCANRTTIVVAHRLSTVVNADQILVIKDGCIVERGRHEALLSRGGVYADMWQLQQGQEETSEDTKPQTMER
# AHR act: human AHR activation; P35869; AID 2796; hit rate 2.5% among 320,000; AHR-responsive luciferase reporter cells, luminescence; activation, % at 5 µM; in the data active = activation above about 47%
# STAT3 act: increases IL-6 driven STAT3 reporter signal; U3A cells, IL-6 STAT3-luciferase reporter, luminescence; 100% = signal with IL-6 EC80 alone; activation (% of control), % at 5.6 µM; hit rate 0.91% among 190,000; AID 871;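 active = activation above the screen-wide mean of compound activation plus 3 SD, cut at about 130% in these data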
#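 Material: STAT1-lacking human U3A cells, STAT3 luciferase reporter | Benchmarks: IL-6-only wells as 100% reference | Probe or stimulus: IL-6 (33 ng/mL) | Timing: Compound 1 h, then IL-6 6 h at 37 °C | Detection: Luminescence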
# FXN GAA850 act: frataxin GAA850 promoter activation. HEK293 lucGAA850 FXN promoter luciferase reporter, 24 h; percent of 10 µM SAHA response. AID 540364. hit rate 0.56% among 360,000. activation, % at 6 µM;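 active = activation above the average of all compounds screened plus 3 SD, cutoff fixed separately per campaign, cut at about 7.5% in these data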
# A number is an active result; - = inactive; . = no result shown. Only some compounds are listed: those with a hit (about 3.3% of all), similar ones and a draw of the others.
SMILES,ABCB6 inh MLPCN,AHR act,STAT3 act,FXN GAA850 act
Cc1ccc(Nc2c([N+](=O)[O-])ccc3c2=NC2(CCCCC2)N=3)cc1,-,-,-,-
CC(C)n1c(/C=C/c2ccccc2)nc2ccccc21,-,57,-,-
CC1CCC2(CC1)NC(=O)N(CC(=O)c1ccc(Cl)s1)C2=O (stereo not given),-,-,.,-
CCc1ccc(OCc2cnc(Cl)s2)cc1,-,-,-,-
O=C(NN=C1CCCCC1)c1ccccc1-n1cccc1,-,48,.,-
C/C(=N\Nc1cccc2cccnc12)c1ccccc1O,-,50.2,-,-
Cc1cc2n(n1)C(c1c[nH]c3ccccc13)Nc1ccccc1-2 (stereo not given),-,-,139,-
O=C(Cn1cnc2ccccc21)N/N=C/c1cccc([N+](=O)[O-])c1,-,-,-,-
COC(=O)c1ccc(COc2ccc3c(c2)CCC3)o1,-,-,.,-
c1ccc(-c2csc(Nc3cccnc3)n2)nc1,-,-,-,-
Cc1cccc(/C=N\NC(=O)c2csnn2)c1,-,70.4,-,-
CCC1(C(=O)OC)CCc2c(cc(OC)c3ccccc23)C1=O (stereo not given),-,54,.,-
Cc1c(C(=O)Nc2nc3ccccc3[nH]2)cccc1[N+](=O)[O-],-,60,-,-
Cc1c(O)cc2c(c1O)C(=O)CC(c1ccccc1)O2 (stereo not given),-,79,.,-
O=C(COc1ccccc1)N1CCCCCCC1,-,-,.,-
O=C1[C@@H]2Cc3c([nH]c4ccccc34)[C@@H](c3ccccc3)N2C(=O)[C@@H]2Cc3c([nH]c4ccccc34)[C@@H](c3ccccc3)N12,.,.,137,.
O=C(CCn1cccn1)Nc1ccc2c(c1)OCO2,-,-,.,-
CCN(CC)CCCNC(=O)Cc1c(C(=O)O)n(C)c2ccccc12,-,-,-,-
Cc1cccc(NC(=S)c2nc3ccccc3s2)c1,-,76,134,-
O=C1c2ccccc2C(=O)C1Cc1cccc2ccccc12,-,61,-,-
CCCCN(CC)CCCNC(=O)c1cc2c(-c3ccc(OC)c(OC)c3)nn(C)c2s1,-,-,.,-
CN(C)C(CNC(=O)c1cccc(S(=O)(=O)Nc2ccc(SC(F)F)cc2)c1)c1ccccc1 (stereo not given),-,.,.,-
Cc1cc(N/N=C/c2ccccc2Br)nc2ccccc12,-,52,-,-
COc1ccc(Br)cc1/C=N/NC(=O)c1ccc(COc2ccc3c(c2)CCC3)o1,-,62,-,-
COc1cc(CNn2cn[nH]c2=S)cc(Cl)c1OCc1ccc(F)cc1,-,87,-,-
SMILES,ABCB6 inh MLPCN,AHR act,STAT3 act,FXN GAA850 act
O=C(CCCSc1nc2ccccc2s1)NCc1ccc2c(c1)OCO2,-,50,-,-
CCc1ccc(C(=O)Nc2nc3ccccc3[nH]2)cc1,-,51,.,-
Cc1ccc(-c2nc(N)c3c(-c4ccc(C)cc4)nn(C(C)(C)C)c3n2)cc1,-,-,-,-
O=C(O)CN1C(=O)/C(=C2\C(=O)N(Cc3ccccc3Cl)c3ccccc32)SC1=S,-,60.1,.,-
O=c1ccn(-c2cccc(C(F)(F)F)c2)nc1-c1ccn(-c2cccc(Cl)c2)n1,-,-,-,11
O=C(CSc1nnc(-c2ccccc2)n1Cc1ccco1)NCc1ccc2c(c1)OCO2,-,-,-,-
Cc1ccc2c(c1)C1CN(C)CCC1N2C(=O)COc1ccc(N(C)C(=O)c2ccccc2)cc1 (stereo not given),-,-,-,-
Clc1cccc(C2Nc3cccc4cccc(c34)N2)c1Cl,-,58.9,.,-
CCc1cc(C(=O)Nc2ncccc2O)sc1C,-,77.6,.,-
CCOC(=O)c1cnc2c(cnn2C)c1NCCCn1ccnc1,-,59,-,-
CCN(CC)c1ccc(NC(=O)c2[nH]c(C)c(C(C)=O)c2C)c(C)c1,-,-,-,-
O=C(CSc1ccc2nnc(-c3ccccc3)n2n1)NCc1ccc2c(c1)OCO2,-,56,-,-
Cc1ccc2nc(-c3ccc(NC(=O)COC(=O)c4ccc(Br)o4)cc3)sc2c1,-,-,-,-
Cc1ccc(Cl)cc1N1CCN(S(=O)(=O)c2ccc(-c3ccc(=O)[nH]n3)o2)CC1,-,-,.,-
COc1cccc(-c2nn(C)c3sc(C(=O)NCCCN(C)Cc4ccccc4)cc23)c1,-,-,.,-
O=C(Cn1cnc2ccccc21)N/N=C/c1ccc([N+](=O)[O-])cc1,-,49,-,-
O=C(NC1CC1)c1sccc1-n1cccc1,-,-,-,-
O=c1c2c3c(sc2nc2n1CCCC2)CCCC3,-,-,-,-
Cn1ncc(Cl)c1C(=O)Nc1ccc(CN2CCCCC2)cc1,-,76,.,-
Cc1ccccc1/C=N\NC(=O)c1ccccc1-n1cccc1,-,68,-,-
Cc1c(N=NC2=C(O)CCCC2=O)c(=O)n(-c2ccccc2)n1C,-,51.4,-,-
CCOc1ccccc1C(=O)Nc1nnc(C(C)C)s1,-,57.3,-,-
O=C(NCCS(=O)(=O)NC1CCCC1)c1ccc(F)cc1,-,-,.,-
CC(/C=N/NC(=O)c1ccccc1C)=C\c1ccccc1,-,-,.,-
CN(/N=C/C=C/c1ccccc1)c1cc(=O)n(C)c(=O)[nH]1,-,69.7,-,-
SMILES,ABCB6 inh MLPCN,AHR act,STAT3 act,FXN GAA850 act
O=C(CSc1nccn1-c1ncc(C(F)(F)F)cc1Cl)c1ccc(Br)cc1,-,-,162,-
CN(C)c1ccc(NC(=O)Nc2csc3ccccc23)cc1,-,72,.,-
COc1ccc([C@@H]2[C@@H]3C(=O)N(C(C)(C)C)C(=O)[C@@H]3[C@]3(Cc4ccccc4)C(=O)N(c4ccc(OC)cc4)C(=O)N23)cc1,-,-,.,-
N/C(=N\OC(=O)c1cccc2ccccc12)c1ccccn1,-,61.2,.,-
O=C(N/C(=C\c1ccc(Br)cc1)c1nc2ccccc2[nH]1)c1ccco1,-,75,-,-
CC1CN(C(=O)/C=C/c2ccc3c(c2)OCO3)CC(C)O1 (stereo not given),-,60,-,-
Clc1ccc(-c2ccnc(-n3cccc3)n2)s1,-,53,-,-
Cc1ccc(SCC(=O)OC(C)C(=O)NCc2ccccc2)cc1C (stereo not given),-,-,.,-
Cc1ccccc1N(CC(=O)Nc1ccc(F)cc1)S(C)(=O)=O,-,68.7,-,-
CCc1c(C(=O)Nc2cc(C)ccc2OC)[nH]c(C)c1C(C)=O,-,52,-,-
CC(=O)c1c(C)[nH]c(C(=O)Nc2ccc(C)cc2Br)c1C,-,52,.,-
COc1cc(/C=N/NC(=O)c2ccc3c(c2)OCO3)ccc1O,-,.,.,-
Cn1c(=O)c2c3c(sc2n2c(SCc4ccccc4)nnc12)CCCC3,.,-,-,.
Cn1c(CN2CCCC2)c(C#N)c2ccccc21,-,-,-,-
COc1ccc(NS(=O)(=O)c2ccc(C)c(C(=O)N3CC(C)OC(C)C3)c2)cc1 (stereo not given),-,-,.,-
COc1ccc(-c2oc3ccccc3c2C#CC(C)(C)O)cc1,-,-,.,-

# Assay outcomes deposited in PubChem BioAssay by several laboratories.
